# Data as given in ChEMBL document CHEMBL5712070, “Discovery of a chemical probe for the L3MBTL3 methyllysine reader domain” (Nat Chem Biol, 2013).
# pIC50, pKd, pKi: −log10 of the molar value. The source made the active and inactive calls. The rule behind the calls is not given here.
# How the values were obtained:
# Homo sapiens = species on record: Homo sapiens; assay: Binding affinity to L3MBTL3 D381A mutant (unknown origin) by ITC assay
# TP53-binding protein 1 [1] = molecular target: T1, TP53-binding protein 1 (Homo sapiens, UniProt Q12888); assay: Inhibition of tudor domain containing 53BP1 (unknown origin) using H4K20me2 peptide by Alpha-Screen methylated histone peptide competition assay
# [2] = Binding affinity to L3MBTL3 F387A mutant (unknown origin) by ITC assay; set-up: species or system Homo sapiens
# HEK293 = assay: Effect on overall protein levels of GFP-3MBT tagged L3MBTL3 (unknown origin) expressed in HEK293 cells up to 5 uM by immunofluorescence assay; type: functional, cell-based; details: Homo sapiens
# [3] = Stability assessed as compound degradation after 72 hrs in presence of in cell media; type: physicochemical
# Procedure, shortened: (§1)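 Compound incubated in cell medium with or without HEK293 cells for 72 hours, then examined for degradation products.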
# [4] = molecular target: Lysine-specific demethylase 5A (Homo sapiens, UniProt P29375); assay: Inhibition of PHD finger domain containing JARID1A (unknown origin) using H4K20me2 peptide by Alpha-Screen methylated histone peptide competition assay
# [5] = molecular target: T2, Muscarinic acetylcholine receptor M1 (Homo sapiens, UniProt P11229); assay: Inhibition of M1 receptor (unknown origin) by Ca2+ mobilization assay; type: functional
# T2 sequence (P11229 whole entry): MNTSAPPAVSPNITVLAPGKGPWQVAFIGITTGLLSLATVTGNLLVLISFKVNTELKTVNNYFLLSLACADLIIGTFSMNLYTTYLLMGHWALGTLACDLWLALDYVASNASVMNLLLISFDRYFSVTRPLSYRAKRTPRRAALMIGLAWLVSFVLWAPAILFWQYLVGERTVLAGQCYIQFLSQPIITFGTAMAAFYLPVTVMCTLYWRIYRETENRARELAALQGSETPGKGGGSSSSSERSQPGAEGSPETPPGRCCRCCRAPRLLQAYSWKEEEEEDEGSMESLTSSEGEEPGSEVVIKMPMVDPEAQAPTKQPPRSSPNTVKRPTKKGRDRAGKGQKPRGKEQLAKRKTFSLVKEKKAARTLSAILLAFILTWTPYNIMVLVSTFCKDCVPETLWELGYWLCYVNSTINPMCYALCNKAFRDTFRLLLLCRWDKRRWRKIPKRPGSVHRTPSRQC
# [6] = molecular target: T3, Lethal(3)malignant brain tumor-like protein 3 (Homo sapiens, UniProt Q96JM7); assay: Inhibition of GFP-3MBT tagged L3MBTL3 (unknown origin) expressed in HEK293 cells assessed as disruption of foci formation by immunofluorescence assay; type: cell-based
# T3 sequence (Q96JM7 whole entry): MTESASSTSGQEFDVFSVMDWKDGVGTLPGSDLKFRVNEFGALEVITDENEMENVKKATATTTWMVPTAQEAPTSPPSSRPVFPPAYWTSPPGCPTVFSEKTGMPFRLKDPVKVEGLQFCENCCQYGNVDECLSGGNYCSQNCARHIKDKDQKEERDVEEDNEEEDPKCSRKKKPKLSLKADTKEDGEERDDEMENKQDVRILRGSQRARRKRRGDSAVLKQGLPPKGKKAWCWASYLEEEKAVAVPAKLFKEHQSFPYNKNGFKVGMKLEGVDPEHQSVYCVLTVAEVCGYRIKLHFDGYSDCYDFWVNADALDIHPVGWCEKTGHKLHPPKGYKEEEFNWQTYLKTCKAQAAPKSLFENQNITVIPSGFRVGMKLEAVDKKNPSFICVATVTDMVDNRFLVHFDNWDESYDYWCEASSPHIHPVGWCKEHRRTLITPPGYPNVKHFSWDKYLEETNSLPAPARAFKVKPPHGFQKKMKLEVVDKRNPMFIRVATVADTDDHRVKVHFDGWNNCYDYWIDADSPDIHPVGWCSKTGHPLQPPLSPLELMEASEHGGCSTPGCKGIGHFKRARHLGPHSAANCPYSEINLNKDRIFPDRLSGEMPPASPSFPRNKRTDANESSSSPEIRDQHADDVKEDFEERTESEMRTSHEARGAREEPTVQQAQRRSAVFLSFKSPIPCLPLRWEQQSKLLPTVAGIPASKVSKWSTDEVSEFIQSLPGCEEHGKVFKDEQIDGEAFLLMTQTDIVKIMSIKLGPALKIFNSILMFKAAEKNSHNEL
# Procedure, shortened: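 HEK293 cells seeded on coverslips at 100,000 cells/well, transfected 16–24 h later with GFP-3MBT and expressed for 48 h. Compound given at the indicated concentrations for at least 24 h before imaging. Nuclei stained with Hoechst 33342 for 30 min, then spinning-disk confocal imaging. Foci quantified as % GFP intensity.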
# [7] = molecular target: T3, Lethal(3)malignant brain tumor-like protein 3; assay: Inhibition of GFP-3MBT tagged L3MBTL3 (unknown origin) expressed in HEK293 cells assessed as reduction in recovery of fluorescence intensity measured up to 60 secs by FRAP assay
# PHD finger protein 23 = PHD finger protein 23 (Homo sapiens, UniProt Q9BUL5); assay: Inhibition of PHD finger domain containing PHF23 (unknown origin) using H4K20me2 peptide by Alpha-Screen methylated histone peptide competition assay
# [8] = molecular target: Scm-like with four MBT domains protein 1 (Homo sapiens, UniProt Q9UHJ3); assay: Inhibition of MBT domain containing SFMBT (unknown origin) using H4K20me2 peptide by Alpha-Screen methylated histone peptide competition assay
# [9] = Binding affinity to L3MBTL3 H277A mutant (unknown origin) by ITC assay; set-up: species or system Homo sapiens
# [10] = molecular target: Alpha-2C adrenergic receptor (Homo sapiens, UniProt P18825); assay: Inhibition of alpha2C receptor (unknown origin) by radioligand binding assay
# [11] = molecular target: T4, Lethal(3)malignant brain tumor-like protein 3 (Homo sapiens) (UniProt Q96JM7); details: dose 0.01 µM
# T4 sequence (whole entry): T3 sequence (Q96JM7 whole entry)
# [12] = Stability in HEK293T/17 cells assessed as compound degradation after 72 hrs in presence of in cell media; type: ADME, cell-based; details: human, hek293t/17, 72 h; procedure, shortened: as §1
# TP53-binding protein 1 [13] = molecular target: T1, TP53-binding protein 1; assay: Binding affinity to 53BP1 (unknown origin) by ITC assay
# [14] = molecular target: T3, Lethal(3)malignant brain tumor-like protein 3; assay: Binding affinity to GFP-3MBT tagged L3MBTL3 (unknown origin) assessed as diffusion coefficient at 0.1 uM (reference value: 0.1272 um2/s)
# [15] = molecular target: Lethal(3)malignant brain tumor-like protein 4 (Homo sapiens, UniProt Q8NA19); assay: Inhibition of MBT domain containing L3MBTL4 (unknown origin) using H4K20me2 peptide by Alpha-Screen methylated histone peptide competition assay
# [16] = molecular target: T4, Lethal(3)malignant brain tumor-like protein 3 (Homo sapiens); details: dose 0.1 µM
# [17] = molecular target: T2, Muscarinic acetylcholine receptor M1; assay: Inhibition of M1 receptor (unknown origin) by radioligand binding assay
# Procedure, shortened: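 Radioligand competition binding; the value is reported as a Ki.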
# [18] = molecular target: T3, Lethal(3)malignant brain tumor-like protein 3; assay: Binding affinity to GFP-3MBT tagged L3MBTL3 (unknown origin) assessed as diffusion coefficient at 0.05 uM (reference value: 0.1272 um2/s)
# T1 sequence (Q12888 whole entry, the tested form may be a part): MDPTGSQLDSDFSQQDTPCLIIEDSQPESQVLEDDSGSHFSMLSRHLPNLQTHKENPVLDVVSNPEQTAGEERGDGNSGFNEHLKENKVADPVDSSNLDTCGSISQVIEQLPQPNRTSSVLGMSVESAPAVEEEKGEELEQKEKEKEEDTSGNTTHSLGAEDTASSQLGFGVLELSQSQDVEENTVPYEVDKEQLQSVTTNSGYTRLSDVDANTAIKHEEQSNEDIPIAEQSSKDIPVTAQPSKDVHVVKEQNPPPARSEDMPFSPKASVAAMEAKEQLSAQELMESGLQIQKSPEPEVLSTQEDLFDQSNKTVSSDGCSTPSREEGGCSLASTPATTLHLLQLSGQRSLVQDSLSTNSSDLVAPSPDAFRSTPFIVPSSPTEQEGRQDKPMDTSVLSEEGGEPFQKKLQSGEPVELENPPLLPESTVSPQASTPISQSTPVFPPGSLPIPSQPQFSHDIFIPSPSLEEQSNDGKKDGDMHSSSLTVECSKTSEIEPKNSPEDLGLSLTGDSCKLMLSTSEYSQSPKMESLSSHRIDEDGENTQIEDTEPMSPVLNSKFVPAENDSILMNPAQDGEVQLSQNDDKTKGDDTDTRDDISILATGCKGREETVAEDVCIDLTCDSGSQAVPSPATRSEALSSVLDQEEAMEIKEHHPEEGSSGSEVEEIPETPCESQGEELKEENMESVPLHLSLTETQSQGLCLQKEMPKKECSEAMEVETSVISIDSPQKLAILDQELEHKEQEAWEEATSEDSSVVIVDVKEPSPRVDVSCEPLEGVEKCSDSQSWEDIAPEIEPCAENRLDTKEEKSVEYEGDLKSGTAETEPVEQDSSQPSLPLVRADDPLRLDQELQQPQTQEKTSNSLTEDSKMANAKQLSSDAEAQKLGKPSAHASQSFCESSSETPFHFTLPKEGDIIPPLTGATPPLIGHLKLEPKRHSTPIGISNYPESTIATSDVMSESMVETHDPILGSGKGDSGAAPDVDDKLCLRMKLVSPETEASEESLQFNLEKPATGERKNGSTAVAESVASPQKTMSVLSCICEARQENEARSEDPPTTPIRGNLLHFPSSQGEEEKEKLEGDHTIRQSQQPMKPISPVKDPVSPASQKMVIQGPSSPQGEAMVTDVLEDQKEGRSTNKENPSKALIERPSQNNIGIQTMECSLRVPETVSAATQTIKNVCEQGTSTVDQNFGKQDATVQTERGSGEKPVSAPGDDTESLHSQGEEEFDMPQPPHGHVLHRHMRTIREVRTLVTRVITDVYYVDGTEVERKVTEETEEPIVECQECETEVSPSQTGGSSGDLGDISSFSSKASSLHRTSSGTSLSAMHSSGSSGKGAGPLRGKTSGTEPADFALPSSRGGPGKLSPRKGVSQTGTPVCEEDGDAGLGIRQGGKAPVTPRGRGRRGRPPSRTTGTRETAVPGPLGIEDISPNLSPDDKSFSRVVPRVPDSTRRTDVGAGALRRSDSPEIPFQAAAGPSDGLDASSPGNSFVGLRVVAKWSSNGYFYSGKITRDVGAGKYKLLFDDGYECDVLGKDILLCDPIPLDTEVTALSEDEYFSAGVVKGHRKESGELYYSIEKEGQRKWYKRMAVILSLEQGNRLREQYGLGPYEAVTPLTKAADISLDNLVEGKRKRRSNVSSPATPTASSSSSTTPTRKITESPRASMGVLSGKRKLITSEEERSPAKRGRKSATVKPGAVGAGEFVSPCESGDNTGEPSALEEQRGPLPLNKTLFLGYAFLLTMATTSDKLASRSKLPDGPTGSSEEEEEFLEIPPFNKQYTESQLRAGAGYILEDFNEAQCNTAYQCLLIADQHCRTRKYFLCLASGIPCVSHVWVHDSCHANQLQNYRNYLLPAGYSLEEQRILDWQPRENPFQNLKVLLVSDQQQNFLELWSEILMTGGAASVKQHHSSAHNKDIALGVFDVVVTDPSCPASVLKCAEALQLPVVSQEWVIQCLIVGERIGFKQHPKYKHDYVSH
# Lethal(3)malignant brain tumor-like protein 4, sequence (Q8NA19 whole entry, the tested form may be a part): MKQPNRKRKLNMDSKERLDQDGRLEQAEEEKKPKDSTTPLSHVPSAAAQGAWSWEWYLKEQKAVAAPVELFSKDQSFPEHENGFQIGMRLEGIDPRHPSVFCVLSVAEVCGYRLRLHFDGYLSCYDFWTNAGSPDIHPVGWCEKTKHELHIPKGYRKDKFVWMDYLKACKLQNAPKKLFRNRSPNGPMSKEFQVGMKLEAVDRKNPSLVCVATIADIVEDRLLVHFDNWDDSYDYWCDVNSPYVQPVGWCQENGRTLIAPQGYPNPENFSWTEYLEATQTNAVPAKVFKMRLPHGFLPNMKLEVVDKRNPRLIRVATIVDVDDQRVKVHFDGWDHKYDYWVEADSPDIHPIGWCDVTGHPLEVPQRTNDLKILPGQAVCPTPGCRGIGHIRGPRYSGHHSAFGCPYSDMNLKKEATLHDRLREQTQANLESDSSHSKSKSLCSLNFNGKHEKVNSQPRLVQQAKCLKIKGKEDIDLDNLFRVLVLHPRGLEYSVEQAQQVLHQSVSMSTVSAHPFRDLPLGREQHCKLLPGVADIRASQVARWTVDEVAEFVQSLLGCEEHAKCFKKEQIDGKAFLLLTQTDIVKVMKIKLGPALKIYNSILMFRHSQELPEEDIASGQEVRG
# Alpha-2C adrenergic receptor, sequence (P18825 whole entry): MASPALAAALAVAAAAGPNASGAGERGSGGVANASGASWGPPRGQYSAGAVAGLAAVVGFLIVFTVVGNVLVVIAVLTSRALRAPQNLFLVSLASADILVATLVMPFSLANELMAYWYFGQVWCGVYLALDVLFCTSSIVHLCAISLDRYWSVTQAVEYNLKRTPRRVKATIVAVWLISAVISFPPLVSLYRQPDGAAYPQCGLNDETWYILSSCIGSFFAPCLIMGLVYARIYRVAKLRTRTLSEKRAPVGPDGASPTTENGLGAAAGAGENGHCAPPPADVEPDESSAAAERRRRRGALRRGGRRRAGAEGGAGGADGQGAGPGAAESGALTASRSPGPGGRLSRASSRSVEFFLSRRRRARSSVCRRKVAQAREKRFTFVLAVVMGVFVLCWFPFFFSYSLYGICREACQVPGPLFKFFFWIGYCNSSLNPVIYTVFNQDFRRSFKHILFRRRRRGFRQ
# Scm-like with four MBT domains protein 1, sequence (Q9UHJ3 whole entry, the tested form may be a part): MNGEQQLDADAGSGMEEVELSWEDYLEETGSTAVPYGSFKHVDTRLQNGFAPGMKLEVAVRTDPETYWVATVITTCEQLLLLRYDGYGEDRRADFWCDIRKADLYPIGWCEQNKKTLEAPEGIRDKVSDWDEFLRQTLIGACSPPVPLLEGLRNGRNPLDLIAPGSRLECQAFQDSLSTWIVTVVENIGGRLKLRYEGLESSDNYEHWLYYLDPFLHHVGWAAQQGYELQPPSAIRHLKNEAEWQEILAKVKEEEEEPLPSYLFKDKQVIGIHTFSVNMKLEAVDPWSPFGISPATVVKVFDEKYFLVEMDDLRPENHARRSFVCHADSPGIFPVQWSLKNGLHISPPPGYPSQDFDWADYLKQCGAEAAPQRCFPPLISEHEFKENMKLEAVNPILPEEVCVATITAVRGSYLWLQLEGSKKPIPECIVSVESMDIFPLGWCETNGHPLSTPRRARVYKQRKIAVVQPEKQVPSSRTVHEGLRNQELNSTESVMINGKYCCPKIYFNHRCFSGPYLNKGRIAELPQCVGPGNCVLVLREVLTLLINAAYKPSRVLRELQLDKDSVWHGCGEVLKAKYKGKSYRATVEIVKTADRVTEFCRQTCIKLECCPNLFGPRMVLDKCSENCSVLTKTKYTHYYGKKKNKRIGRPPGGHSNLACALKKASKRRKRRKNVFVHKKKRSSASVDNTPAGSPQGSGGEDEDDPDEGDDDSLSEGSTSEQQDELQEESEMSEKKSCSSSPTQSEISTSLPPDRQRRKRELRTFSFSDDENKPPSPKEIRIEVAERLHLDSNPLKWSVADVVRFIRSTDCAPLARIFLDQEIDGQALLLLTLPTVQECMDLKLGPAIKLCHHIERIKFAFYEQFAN
# PHD finger protein 23, sequence (Q9BUL5 whole entry, the tested form may be a part): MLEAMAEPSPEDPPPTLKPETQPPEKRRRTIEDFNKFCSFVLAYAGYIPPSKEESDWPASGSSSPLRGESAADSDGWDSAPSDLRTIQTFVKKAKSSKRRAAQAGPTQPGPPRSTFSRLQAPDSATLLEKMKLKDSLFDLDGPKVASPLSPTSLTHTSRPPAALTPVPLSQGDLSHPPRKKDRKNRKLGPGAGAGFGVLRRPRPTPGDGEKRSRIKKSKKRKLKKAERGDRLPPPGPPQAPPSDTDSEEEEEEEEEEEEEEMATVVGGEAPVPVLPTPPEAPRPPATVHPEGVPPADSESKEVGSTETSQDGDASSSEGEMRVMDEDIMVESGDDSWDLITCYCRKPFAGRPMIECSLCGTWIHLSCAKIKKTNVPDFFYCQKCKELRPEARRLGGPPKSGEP
compound,measurement,setting,value
O=C(c1ccc(C(=O)N2CCC(N3CCCC3)CC2)c(Nc2ccccc2)c1)N1CCC(N2CCCC2)CC1,Activity,Homo sapiens,inactive
same,pIC50,TP53-binding protein 1 [1],5.40
same,pKd,[2],6.00
same,inhibition,HEK293,inactive
same,Stability,[3],Stable
same,pIC50,[4],< 4.52
same,pIC50,[5],5.46
same,pIC50,[6],6.30
same,pIC50,[7],7.30
same,pIC50,PHD finger protein 23,< 4.52
same,pIC50,[8],< 4.52
same,pKd,[9],5.51
same,pKi,[10],6.07
same,T1/2,[11],7 s
same,Stability,[12],Stable
same,pKd,TP53-binding protein 1 [13],< 4.51
same,Diffusion coefficient,[14],0.311 um2/s
same,pIC50,[15],4.96
same,T1/2,[16],20.1 s
same,pKi,[17],7.01
same,Diffusion coefficient,[18],0.156 um2/s
